# EBNA-1 inh = blocks EBNA-1 binding to DNA; EBNA-1 DNA binding, fluorescence polarization; inhibition, % at 14.8 µM; actives 0.34% (n = 300,000); in the data active = inhibition above about 28%
# NR3A LBD binder = modulators (binders) of human NR3A ligand-binding domain; NR3A LBD differential scanning fluorimetry, Tm shift; 0% = protein alone, 100% = glycine-bound protein; actives 2.5% (n = 340,000); Tm shift relative to glycine control, % at 25 µM;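 active = melting temperature shift of at least 10% of the positive control shift, at one fixed dose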
# NS3 helicase inh = blocks Hepatitis C virus NS3 helicase unwinding | AID 1800 | NS3 helicase DNA unwinding, Cy5 molecular beacon fluorescence | inhibition, % at 10.9 µM | actives 0.56% (n = 290,000);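 active = inhibition above the mean of all tested compounds plus 3 SD, set per campaign, cut at about 35% in these data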;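 also: 0% = DMSO wells and 100% = thioflavine S control wells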
#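 test system = hepatitis C virus NS3 helicase domain fragment enzyme | reagent = annealed dual-labelled DNA beacon duplex, ATP-started | times = 1 h at 25 °C | detection = Cy5 fluorescence, 0 and 60 min reads | read-out basis = percent inhibition from t60/t0 fluorescence ratio | control set = DMSO and thioflavine S | replication = one well per compound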
# ZTA DNA inh = ZTA (EBV) inhibition in EBNA-1 counter-screen | ZTA-DNA binding, fluorescence polarization | actives 0.15% (n = 320,000) | inhibition, % at 11 µM; in the data active = inhibition above about 33%
# Target sequence (P03206 whole entry, looked up): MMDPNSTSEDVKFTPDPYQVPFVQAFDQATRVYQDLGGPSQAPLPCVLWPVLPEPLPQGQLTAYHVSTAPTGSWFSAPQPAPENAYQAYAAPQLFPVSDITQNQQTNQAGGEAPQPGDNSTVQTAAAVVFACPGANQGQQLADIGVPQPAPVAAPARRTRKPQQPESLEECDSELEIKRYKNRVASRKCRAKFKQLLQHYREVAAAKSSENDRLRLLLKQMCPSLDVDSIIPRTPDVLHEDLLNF
# FID counter = fluorescent intercalator displacement, NS3 helicase counter-screen; DNA fluorescent intercalator displacement, fluorescence; inhibition, % at 7.9 µM; actives 0.17% (n = 290,000); AID 1845; in the data active = inhibition above about 37%;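 also: 0% = vehicle and 100% = reference compound; higher means more ethidium bromide displaced from hairpin DNA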
# FGF22 binding = shifts melting point of recombinant human FGF22 | Q9HCT0 | recombinant FGF22 thermal shift, SYPRO orange fluorescence; percent of sucrose octasulfate shift, DMSO zero | activity (Tm shift, normalised), % at 9.99 µM | actives 1.5% (n = 340,000) | AID 651658;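 active = mean Tm shift, scaled 0 neutral to 100 positive control, at about 1.3% or above, every replicate too, limit read from the data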
# Target sequence (Q9HCT0 whole entry, looked up): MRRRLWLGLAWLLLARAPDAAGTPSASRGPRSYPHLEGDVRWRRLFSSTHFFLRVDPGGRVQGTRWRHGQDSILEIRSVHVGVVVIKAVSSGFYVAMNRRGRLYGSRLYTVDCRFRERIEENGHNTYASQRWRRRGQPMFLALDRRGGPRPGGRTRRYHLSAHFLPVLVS
# Starred values were filed as active, the others as inactive; / = not tested or not shown. In the library only some 3.6% were active in any assay of this set; here they are far more common.
SMILES,EBNA-1 inh,NR3A LBD binder,NS3 helicase inh,ZTA DNA inh,FID counter,FGF22 binding
CCN(CC)CCOCCOc1cc(C)c(Cl)c(C)c1,-2.6,-2.5,-0.6,-2.7,2.4,/
COc1ccc(C(OCC(O)CNCCc2ccccc2)c2ccc(OC)cc2)cc1 (stereo unspecified),/,-1.8,-38.9,/,40.5*,-0.1
CNC[C@H]1Oc2ccc(NS(C)(=O)=O)cc2C(=O)N([C@H](C)CO)C[C@@H]1C,/,/,/,/,/,0.1
CS(=O)(=O)N1CCN(c2ccccc2NC(=O)Nc2cccc(Cl)c2)CC1,-0.5,12.1*,-32.2,-0.2,-9.4,/
COc1cc(/C=N/c2oc(-c3ccccc3)cc2C#N)ccc1O,1.2,33.0*,6.4,5.3,-0.6,/
O=C1C=C(c2ccc3cc[nH]c3c2)C[C@@H](c2ccc3c(c2)OCO3)C1,/,21.0*,/,2.9,/,/
CCC(=O)Nc1ccc2c(c1)OC[C@@H](C)N(Cc1ccccn1)C[C@H](C)[C@H](OC)CN(C)C2=O,/,/,/,/,/,0.0
O=C(O)CCn1cc(/C=C\C(=O)c2ccc(Cl)cc2)c(-c2cccc(Br)c2)n1,-4.3,-11.1,-36.1,28.3,-5.6,/
CN1CCN(C(=O)Nc2cccc3ccccc23)CC1,-1.7,2.0,-2.6,-8.6,2.6,0.3
Cc1cc(C)c(NS(=O)(=O)c2ccc(NC(=O)c3cccs3)cc2)c(C)c1,11.3,25.4*,-5.1,14.1,-9.3,/
CC(=O)c1cn(Cc2ccccc2)c(=O)[nH]c1=O,-3.0,-2.8,-9.7,4.4,-0.8,43.4*
N=c1sccn1CC(=O)Nc1ccc(SC(F)F)cc1,4.2,0.4,-15.4,4.7,9.9,43.4*
C/C=C/c1ccc([C@@H]2[C@@H](CO)N3CCCCN(S(=O)(=O)c4cccs4)C[C@@H]23)cc1,/,/,/,/,/,-0.5
COc1ccc(CNC(=S)Nc2ccc(F)c(Cl)c2)cc1,14.9,0.8,-13.1,2.7,3.4,1.7*
O=C(N/N=C/C=C\c1cccc([N+](=O)[O-])c1)c1cccnc1,-1.5,12.5*,2.1,-6.1,-2.1,0.0
CC12C=CC3(O1)C(C(=O)N(c1ccccc1)C3C(=O)NC1CCCC1)C2C(N)=O (stereo unspecified),1.3,-1.7,2.9,0.8,1.4,/
CCOc1ccc2nc(NC(=S)N(C)C)sc2c1,4.2,30.2*,-2.0,10.6,-1.6,/
N#Cc1ccccc1NC(=O)C1SC(=Nc2ccccc2)C(C(=O)Nc2ccc(Cl)cc2)=C1N (stereo unspecified),-4.2,22.4*,-3.3,-6.3,1.2,-0.1
CC(C#N)(Nc1ccc(Cl)cc1)c1cccnc1 (stereo unspecified),4.5,16.4*,7.1,-21.5,2.0,/
O=S(=O)(c1ccc(Cl)cc1Cl)n1ccc2cccnc21,-1.0,0.0,-4.1,-14.0,-6.6,43.2*
CCC(=O)N1CCCCN2[C@@H](CO)[C@H](c3ccc(C#Cc4ccccc4F)cc3)[C@@H]2C1,/,/,/,/,/,0.5
Cc1ccc(S(=O)(=O)Nc2ccc3c(c2)C(=O)N([C@H](C)CO)C[C@H](C)[C@H](CN(C)S(=O)(=O)c2cccs2)OCCCC[C@H](C)O3)cc1,/,/,/,/,/,0.2
CCCNC(=O)OCc1cccnc1Sc1ccc(C)cc1,7.5,0.0,-1.8,6.7,-9.7,42.9*
CCCNC(=O)N1CC2(CCN(C(=O)C3CCC3)CC2)c2c([nH]c3cc(OC)ccc23)[C@@H]1CO,/,/,/,/,/,-0.2
Cc1cc(C)cc(N2C(=O)c3nccnc3C2=O)c1,0.7,14.4*,1.6,9.9,2.3,0.1
SMILES,EBNA-1 inh,NR3A LBD binder,NS3 helicase inh,ZTA DNA inh,FID counter,FGF22 binding
CC(C)(C)c1ccc(-c2noc(-c3ccno3)n2)cc1,-11.2,12.5*,-2.4,-17.9,-4.5,0.2
COc1cccc(-c2nc(NC(C)(C)C)c3ccccc3n2)c1O,-3.5,-5.9,-8.1,11.2,-4.8,/
CCOc1cc(C(=O)OC(C)C(=O)Nc2ncc(Cl)cc2Cl)ccc1OCC(=O)N1CCOCC1 (stereo unspecified),7.8,0.5,8.0,-8.5,-32.3,43.5*
O=C(N/C=C/c1ccccc1)Nc1ccc(Cl)cc1,-1.2,11.2*,1.4,13.1,7.0,/
O=C(C[C@H]1CC[C@H](NC(=O)Nc2ccc(C(F)(F)F)cc2)[C@@H](CO)O1)NCCN1CCCC1,/,/,/,/,/,-0.2
COc1ccc(OC)c(Nc2nc(-c3cccc([N+](=O)[O-])c3)nc3ccccc23)c1,-0.8,-5.1,-1.2,8.9,-0.5,/
CSc1nnc2c(n1)OC(c1ccc(C(=O)O)cc1)N(C(C)=O)c1ccccc1-2 (stereo unspecified),0.1,0.9,-2.9,16.0,1.3,-0.1
Cc1ccc(S(=O)(=O)Nc2nc(C)c(NC(=O)OCCCl)s2)cc1,-17.0,3.5,2.7,-10.8,-0.3,/
CC(=O)c1cccc(Nc2nc(-c3ccccc3)nc3ccccc23)c1,10.3,23.1*,-14.3,12.4,-2.3,0.0
Cc1ccc(C(=O)COC(=O)CNS(=O)(=O)c2ccccc2)cc1[N+](=O)[O-],-0.7,17.7*,-0.3,-30.2,4.0,/
COc1ccc(CNC(=O)COC(=O)c2ccc(S(=O)(=O)N3CCOCC3)cc2)cc1,/,0.2,/,/,/,0.0
Cc1ccc(/C=N/NC(=O)c2cc(-c3ccc(C)o3)[nH]n2)cc1,3.1,34.5*,-4.3,-16.9,-22.4,-0.3
Cc1ccc(S(=O)(=O)N[C@H]2CC[C@H](CCNC(=O)c3ccc4c(c3)OCO4)O[C@@H]2CO)cc1,/,/,/,/,/,-0.1
COc1ccc(S(=O)(=O)Nc2ccc3c(c2)C(=O)N([C@@H](C)CO)C[C@H](C)[C@@H](CN(C)Cc2ccc(-c4ccccc4)cc2)O3)cc1,/,/,/,/,/,-0.5
COc1ccccc1CC(=O)Nc1nc(-c2ccc(F)c(F)c2)cs1,-8.5,-4.9,-7.5,-13.9,-12.8,0.1
COc1ccc(C(OCC(O)CNC(C)c2ccccc2)c2ccc(OC)cc2)cc1 (stereo unspecified),-9.8,-1.0,-54.2,1.9,25.2,-0.4
O=C(OC1CCCCC1)c1ccc2c(c1)C1C=CCC1C(C(=O)O)N2 (stereo unspecified),/,/,40.1*,/,-16.7,/
Cc1ccc(-c2cc(C(=O)N/N=C/c3cccnc3)n[nH]2)o1,1.4,-0.2,-2.8,2.2,-7.6,/
Cc1nn(Cc2ccccc2Cl)c(C)c1C(=O)NC1=NCCS1,-0.8,-2.7,1.6,4.9,-15.3,/
COc1ccc(CN(C(=O)c2nsc(Cl)c2Cl)C(C(=O)NC2CCCC2)c2ccc(OC)cc2)cc1 (stereo unspecified),0.6,0.9,8.6,2.4,-24.1,43.2*
Cc1ccc(/C=C/C(=O)O)cc1S(=O)(=O)NCC1CCCO1 (stereo unspecified),-6.8,-0.7,-6.7,-15.9,-0.9,/
COc1ccc(NC(=O)Nc2ccc3c(c2)C(=O)N([C@H](C)CO)C[C@H](C)[C@@H](CN(C)S(=O)(=O)c2cn(C)cn2)OCCCC[C@H](C)O3)cc1,/,/,/,/,/,1.4*

# Source: PubChem BioAssay
